Measurements reported in ChEMBL document CHEMBL1127317 (J Med Chem, 1994).

Assays:
Type in all cases: ADME
[1] = The observed pseudo-first-order rate constants of compound for cyclization reaction at pH 2.4
Method in brief: (§1)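 Amines generated from the 2-nitroaryl amides, incubated at 37 °C in aqueous buffer of ionic strength 0.01 M. Cyclization followed at the same time by UV/vis spectrophotometry in thermostated stoppered cuvettes and by C-18 reverse-phase HPLC (MeOH/10 mM phosphate pH 7 mobile phase). Runs lasted 4 h at first, extended to about 4 half-lives when product formed. Pseudo-first-order k_obs was taken from first-order loss of amine peak area.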

[2] = The half-life for cyclization reaction at pH 2.4; method in brief: as §1
[3] = The observed pseudo-first-order rate constant of compound for cyclization reaction at pH 2.4; method in brief: as §1
[4] = The observed pseudo-first-order rate constant of compound for cyclization reaction at pH 6.8; method in brief: as §1
[5] = The half-life for cyclization reaction at pH 6.8; method in brief: as §1

Row | Compound | K obs [1] | half-life [2] | K obs [3] | K obs [4] | half-life [5] | T1/2 [2]
1 | COc1ccc(NC(=O)c2cccc3cccc(N)c23)cc1 | 0.11 min⁻¹ | 6.3 min | – | – | – | –
2 | COc1ccc(NC(=O)Cc2ccccc2N)cc1 | – | 260 min | 0.0026 min⁻¹ | – | – | –
3 | CC(=O)c1ccc(NC(=O)C(C)(C)c2ccccc2N)cc1 | – | – | 21 min⁻¹ | 0.02 min⁻¹ | 35 min | 0.033 min
4 | COc1ccc(NC(=O)C(C)(C)c2ncccc2N)cc1 | – | 8.9 min | 0.078 min⁻¹ | 0.0013 min⁻¹ | 530 min | –
5 | COc1ccc(NC(=O)C(C)(C)c2ccccc2N)cc1 | – | – | 10 min⁻¹ | 0.0096 min⁻¹ | 72 min | 0.07 min
6 | CCC(CC)(C(=O)Nc1ccc(OC)cc1)c1ccccc1N | – | 0.43 min | 1.64 min⁻¹ | 0.028 min⁻¹ | 250 min | –
7 | COc1ccc(NC(=O)CS(=O)(=O)c2c(C)cccc2N)cc1 | – | 1700 min | 0.0004 min⁻¹ | – | – | –
8 | COc1ccc(NC(=O)c2c(C)nn(-c3ccccc3)c2-c2ccccc2N)cc1 | – | 36 min | 0.019 min⁻¹ | – | – | –
9 | Nc1ccccc1CCC(=O)Nc1cnc2ccccc2c1 | – | 32 min | 0.022 min⁻¹ | – | – | –
10 | Nc1ccccc1CC(=O)Nc1cnc2ccccc2c1 | 0.008 min⁻¹ | 87 min | – | – | – | –
11 | COc1ccc(NC(=O)[C@@H]2CCCN2C(=O)c2ccccc2N)cc1 | – | 74 min | 0.0094 min⁻¹ | – | – | –
12 | COc1ccc(NC(=O)Cn2ncc3cccc(N)c32)cc1 | – | 83 min | 0.0084 min⁻¹ | – | – | –
13 | COc1ccc(NC(=O)CCc2ccccc2N)cc1 | – | 58 min | 0.012 min⁻¹ | – | – | –
14 | COc1ccc(NC(=O)C(C)(C)c2cc(C(=O)NCCN(C)C)ccc2N)cc1 | – | 0.27 min | 2.58 min⁻¹ | 0.0009 min⁻¹ | 770 min | –
15 | CC(C)(C(=O)Nc1ccccc1)c1ccccc1N | – | – | 21 min⁻¹ | 0.02 min⁻¹ | 35 min | 0.033 min
16 | COc1ccc(N(C)C(=O)C(C)(C)c2ccccc2N)cc1 | – | 0.28 min | 2.5 min⁻¹ | 0.0009 min⁻¹ | 800 min | –
17 | CN(C)c1ccc(NC(=O)C(C)(C)c2ccccc2N)cc1 | – | – | – | 0.0097 min⁻¹ | 71 min | –
18 | COc1ccc(NC(=O)C(C)c2ccccc2N)cc1 (stereo not given) | – | 16 min | 0.043 min⁻¹ | – | – | –
